Assay results gathered from unrelated publications.
Each line is one published result; the experiments were not run side by side.
Cell line: MCF7
Observed: cell growth or viability

SMILES | test | conditions | IC50
Cc1occc(=O)c1[O-].[Cl-].[W+4].c1cc[cH-]c1.c1cc[cH-]c1 | MTT |  | 330 µM
COc1cccc2c1C(=O)c1c(O)c3c(c(O)c1C2=O)C[C@@](O)(C(=O)CO)C[C@@H]3O[C@H]1C[C@H](N)[C@H](O)[C@H](C)O1 | MTT | 48 h | 0.06 µM
Oc1ncnc2cc(Nc3nc(-c4ccc(Br)cc4)cs3)ccc12 | MTT |  | 4.92 µM
O=[N+]([O-])c1ccc(-c2nc3ccccc3[nH]2)cc1 | MTT | 48 h | 27.2 µM
CCN(CC)CCn1cccc1/C=N/NC(=O)Nc1cc2c(Nc3ccc(F)c(Cl)c3)ncnc2cc1OC | MTT | 72 h | 0.57 µM
Cc1ccc2nc(-c3ccc(Cl)cc3)[nH]c2c1 | MTT | 48 h | 25.6 µM
O=C(NC(=S)N1CCCCC1)c1ccc2ccccc2c1 |  | 48 h | 7.32 µM
Cc1ccc2nc(-c3ccccc3Cl)[nH]c2c1 | MTT | 48 h | > 100 µM
COc1cc(OC)c(/C=C/S(=O)(=O)Nc2ccc(OC)c(N)c2)c(OC)c1 | trypan blue | 96 h | 0.004 µM
COc1cccc(C(c2c(N)nc(SCC(N)=O)[nH]c2=O)c2c(N)nc(SCC(N)=O)[nH]c2=O)c1 | MTT | 72 h | > 100 µM
Oc1ccccc1-c1ccc2ncnc(Nc3cccc(C(F)(F)F)c3)c2c1 | MTT | 24 h | 7.13 µM
C=C1C(=O)[C@]2(OC)C(=O)O[C@@]34C[C@H](C)C(C(=O)O)=C[C@@H]3CCC[C@@H](C)C[C@@H](C)[C@H]1O[C@H]24 | ATP luminescence |  | 21 µM
COc1ccc(O)c(/C=N/c2nc(SC)nn2-c2ccc(C(=O)O)cc2)c1 | MTT |  | 27.3 µM
C#Cc1cccc(Nc2ncnc3cc(OCCOC)c(OCCOC)cc23)c1 | MTT |  | 3.16 µM
O=c1ccn(Cc2cn(-c3c4ccccc4nc4ccccc34)nn2)c(=O)[nH]1 | MTT |  | 10.9 µM
Cc1nc(Nc2ncc(C(=O)Nc3c(C)cccc3Cl)s2)cc(N2CCN(CCO)CC2)n1 | MTT | 48 h | 7.99 µM
O=C(N/N=C/CN1CCCC1)Nc1cc2c(Nc3ccc(F)c(Cl)c3)ncnc2cc1O[C@H]1CCOC1 | MTT | 72 h | 3.12 µM
O=S(=O)(NN=Cc1cn(CCN2CCOCC2)c2ccccc12)c1ccc(F)cc1 | MTT | 48 h | 32.6 µM
O=c1[nH]c(=S)[nH]c2c1CCCN2 | MTT | 72 h | > 100 µM
O=c1c(O)c(-c2ccc(O)c(O)c2)oc2cc(O)cc(O)c12 | WST-1 | 48 h | 11.7 µM
CCOc1ccc(-c2nc3ccccc3[nH]2)cc1 | MTT | 48 h | > 100 µM
COc1cccc2c1C(=O)c1c(O)c3c(c(O)c1C2=O)C[C@@](O)(C(=O)CO)C[C@@H]3O[C@H]1C[C@H](N)[C@H](O)[C@H](C)O1 | SRB |  | 0.18 µM
CN1CCN(C/C=N/NC(=O)Nc2cc3c(Nc4ccc(F)c(Cl)c4)ncnc3cc2O[C@H]2CCOC2)CC1 | MTT | 72 h | 2.04 µM
CC(C)C(=O)Nc1ccc([N+](=O)[O-])c(C(F)(F)F)c1 | CCK-8 | 48 h | 39 µM

SMILES | test | conditions | IC50
O=C(NC(=S)NCc1ccccc1)c1ccc2ccccc2c1 |  | 48 h | 4.99 µM
O=C(CCl)Nc1ccc2c(Nc3cccc(C(F)(F)F)c3)ncnc2c1 | MTT | 24 h | 7.78 µM
Oc1c(Br)cc(Br)c2cccnc12 | MTT | 48 h | > 100 µM
CS(=O)(=O)c1ccc(-n2cc(C=N/N=c3\[nH]c(-c4ccc(Br)cc4)cs3)c(-c3ccc([N+](=O)[O-])cc3)n2)cc1 | MTT | 48 h | 19.9 µM
COc1cc2ncnc(Nc3ccc(F)c(Cl)c3)c2cc1NC(=O)N/N=C/CN1CCCCC1 | MTT | 72 h | 6.42 µM
COc1cccc(C(=O)O[C@@H]2CN3Cc4c(cc5c(c4OC)OCO5)[C@@]24C=C[C@H](OC)C[C@@H]34)c1 | WST-1 |  | > 10 µM
CSc1nc(N)n(-c2ccc(C(=O)O)cc2)n1 | MTT |  | 32.9 µM
FC(F)(F)c1cccc(Nc2ncnc3ccc(-c4ccsc4)cc23)c1 | MTT | 24 h | 4.39 µM
Fc1ccc(-c2nc3ccccc3n2Cc2ccccc2)cc1 | MTT |  | 31.5 µM
CSc1nc(/N=C/c2cc([N+](=O)[O-])ccc2O)n(-c2ccc(C(=O)O)cc2)n1 | MTT |  | 20 µM
O=c1[nH]cc(F)c(=O)[nH]1 | WST-1 | 48 h | 3.1 µM
Fc1ccc(-c2nc3ccccc3[nH]2)cc1 | MTT | 48 h | 68 µM
O=C(N/N=C/CN1CCOCC1)Nc1cc2c(Nc3ccc(F)c(Cl)c3)ncnc2cc1O[C@H]1CCOC1 | MTT | 72 h | 1.08 µM
COc1ccc(Nc2nc(-n3nc(C)cc3C)nc(-n3nc(C)cc3C)n2)cc1 | MTT | 72 h | 12 µM
COc1cc(Nc2nccc(-c3cnn4nc(OC)ccc34)n2)cc(C(F)(F)F)c1 | ATP luminescence |  | 0.95 µM
O=C(NC(=S)NCCNC(=S)NC(=O)c1ccc2ccccc2c1)c1ccc2ccccc2c1 |  | 48 h | 1.2 µM
COc1cc([C@@H]2c3cc4c(cc3[C@@H](O[C@@H]3O[C@@H]5CO[C@@H](C)O[C@H]5[C@H](O)[C@H]3O)[C@H]3COC(=O)[C@H]23)OCO4)cc(OC)c1O | MTT | 48 h | 32.8 µM
O=C(NC(=S)Nc1ccccc1)c1ccc2ccccc2c1 |  | 48 h | 5.11 µM
COc1cccc(-c2nc3ccccc3n2Cc2ccccc2)c1 | MTT |  | 24.8 µM
COc1cc(/C=C/C(=O)c2ccc(NC(=O)c3ccccc3CN3C(=O)c4ccccc4C3=O)cc2)cc(OC)c1OC | MTT | 72 h | 1.88 µM
COc1cc2ncnc(Nc3ccc(F)c(Cl)c3)c2cc1NC(=O)N/N=C/c1cccn1CCCN1CCCC1 | MTT | 72 h | 1.33 µM
Cc1ccc2nc(-c3ccc(F)cc3)[nH]c2c1 | MTT | 48 h | 38.6 µM
COc1cc2ncnc(Nc3ccc(F)c(Cl)c3)c2cc1NC(=O)N/N=C/c1cccn1CCN(C)C | MTT | 72 h | 3.21 µM
O=S(=O)(NN=Cc1cn(CCN2CCOCC2)c2ccccc12)c1ccc(Cl)cc1 | MTT | 48 h | 13.2 µM
